PG9 Ab binder: binders of HIV-1 gp120 antibody PG9, primary screen, biochemical, TR-FRET; HIV-1 gp120 / PG9 antibody interaction; TR-FRET gp120-PG9 antibody binding; inhibition, % at 6.7 µM; hit rate 0.43% among 360,000; in the data active means inhibition above about 8.5%
ABCB6 inh MLPCN: ABCB6 transporter inhibitors, primary screen, K562-ABCB6 cells, flow cytometry, MLPCN library; K562-ABCB6 porphyrin accumulation, 1 h; hits give low values; AID 602162, 2011; fluorescence ratio to DMSO, % at 10 µM; hit rate 0.19% among 360,000; ATP-binding cassette sub-family B member 6 (Homo sapiens), Q9NP58;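 active means fluorescence ratio to DMSO below 75%, the collection mean minus 3 SD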;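 further: signal is porphyrin accumulated inside mitochondria; 100% equals median channel fluorescence of DMSO control wells; lower ratio means ABCB6 inhibition with less porphyrin fluorescence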
Target sequence (Q9NP58 whole entry, looked up): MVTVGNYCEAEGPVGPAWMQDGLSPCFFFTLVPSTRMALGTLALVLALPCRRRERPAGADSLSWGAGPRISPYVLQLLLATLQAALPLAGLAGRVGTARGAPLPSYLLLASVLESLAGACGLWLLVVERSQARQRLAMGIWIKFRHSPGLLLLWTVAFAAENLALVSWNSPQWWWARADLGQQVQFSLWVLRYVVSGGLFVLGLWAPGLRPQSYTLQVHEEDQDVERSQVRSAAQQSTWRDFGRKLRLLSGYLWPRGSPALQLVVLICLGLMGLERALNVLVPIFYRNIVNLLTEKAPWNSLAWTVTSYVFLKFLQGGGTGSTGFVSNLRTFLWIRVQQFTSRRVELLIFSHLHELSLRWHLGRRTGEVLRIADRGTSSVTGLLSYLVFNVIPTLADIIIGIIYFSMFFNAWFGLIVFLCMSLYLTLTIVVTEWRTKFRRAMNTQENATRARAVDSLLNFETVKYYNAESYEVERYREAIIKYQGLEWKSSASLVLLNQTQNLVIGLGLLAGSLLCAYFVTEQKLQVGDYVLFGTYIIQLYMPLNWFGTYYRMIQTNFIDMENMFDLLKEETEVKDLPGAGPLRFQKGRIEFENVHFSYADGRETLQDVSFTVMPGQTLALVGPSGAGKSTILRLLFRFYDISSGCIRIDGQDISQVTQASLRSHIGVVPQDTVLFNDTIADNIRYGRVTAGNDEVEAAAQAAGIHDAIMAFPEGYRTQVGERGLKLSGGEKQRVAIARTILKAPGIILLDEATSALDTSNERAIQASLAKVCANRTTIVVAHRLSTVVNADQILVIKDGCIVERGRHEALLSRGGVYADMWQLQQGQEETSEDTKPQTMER
Arr AP2 block: inhibitors of beta-arrestin/AP2 binding, primary screen, biochemical, GPCR trafficking, flow cytometry; beta-arrestin 1 C-terminal peptide binding to AP2 beta2-adaptin appendage (human); FITC-arrestin peptide / GST-AP2 beads; AP2 beta2 appendage carries R879A mutation; inhibition, % at 10 µM; hit rate 0.31% among 340,000;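 active means inhibition above a set limit, near 3 SD of compounds lacking own fluorescence, cut at about 54% in these data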;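 further: plate controls were DMSO wells for no effect and 5 µM unlabelled arrestin peptide for full effect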
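System: GST-AP2 R879A glutathione beads; medium: PBS, Tween 20 0.05%, BSA 0.1%; reagent: fluorescein-tagged arrestin peptide at 50 nM final; schedule: pre-incubation 12 min, peptide binding 1 h, room temperature; detection: flow cytometry, FL1 (488/535 nm); read-out: inhibition as reduced fluorescein signal on beads, percent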
iPSC survival up: enhancers of single-cell hiPSC survival, primary screen, ATPlite luminescence. 100% = ROCK inhibitor wells, 0% = DMSO. hit rate 0.044% among 360,000. survival enhancement, % at 20 µM; in the data active means survival enhancement above about 18%;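 further: cells exposed to compounds for 16 hours before the ATP read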
ABCB6 blocker 1: ABCB6 transporter inhibitors, confirmation, K562-ABCB6 cells, flow cytometry, cherry pick 1 | 700 tested, under 10 active | shares compounds with ABCB6 inh MLPCN | ratio response (% of DMSO), % at 10 µM | K562-ABCB6 porphyrin accumulation, 1 h; hits give low values;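 active means repeat-averaged ratio response below 75% of DMSO, the collection mean minus 3 SD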;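 further: median porphyrin fluorescence at 575 nm with 488 nm excitation from mitochondria; lower ratio means less porphyrin signal so ABCB6 inhibition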
The depositor's hits bear a star; . = not tested or not shown. Sampled rows, rich in hits. Any-hit rate of the full collection: about 0.89%.

SMILES	PG9 Ab binder	ABCB6 inh MLPCN	Arr AP2 block	iPSC survival up	ABCB6 blocker 1
O=C(Nc1ccc(F)cc1)c1nc(S(=O)(=O)Cc2ccccc2)ncc1Cl	0.8	46.0*	45.1	2.6	93.0
CCNC(=O)OC[C@H]1O[C@H](C#Cc2ccc(C(C)(C)C)cc2)C=C[C@H]1OC(C)=O	-2.1	.	.	.	.
CCN(CC)S(=O)(=O)c1cccc(-c2nnc(SCC(=O)NCCC3=CCCCC3)n2N)c1	-2.8	71.0*	-11.8	-1.4	100.0
CN[C@H]1C[C@H]2c3[nH]c4c(-c5ccc6c(c5)OCO6)cccc4c3CCN2C(=O)[C@H]1[C@H](C)O	-2.1	.	.	.	.
COC(=O)C1CCN(C(=O)Cc2ccccc2OC)CC1	-3.6	72.0*	17.2	-0.6	99.0
O=c1c2ccccc2c(=O)n(Cc2ccccc2)n1Cc1ccccc1	-1.7	102.0	10.3	0.9	.
Cc1c(OCc2ccccc2)c(=O)ccn1Cc1ccccc1	1.0	107.0	1.3	-1.2	.
Cc1cc(NCCCN(C)C)n2c(nc3ccccc32)c1C#N	-0.4	101.0	8.2	1.2	.
COCC1CCCN(C(=O)c2ccc(OC3CCN(Cc4ccccn4)CC3)cc2)C1 (stereo not given)	-0.7	12.0*	-20.6	-0.2	95.0
COC(=O)c1cc2c(c3c4cc(OC)ccc4n(S(=O)(=O)c4cccc(C)c4)c13)C(=O)N(C)C2	0.4	.	.	.	.
CN(C(=O)[C@H]1O[C@@H](n2cnc(C(N)=O)n2)[C@H](O)[C@@H]1O)c1ccccc1	1.3	.	.	.	.
COC(=O)c1cc2c(c3c4cc(F)ccc4n(S(=O)(=O)c4ccccc4)c13)C(=O)N(Cc1ccccc1)C2	0.5	.	.	.	.
COC(=O)c1ccccc1NC(=O)N1c2ccccc2CC1C (stereo not given)	1.2	101.0	5.1	2.8	.
Cn1c(CN2CCN(C(=O)c3ccccc3)CC2)nc2cc([N+](=O)[O-])ccc21	-1.2	70.0*	-7.6	1.7	95.0
CCOc1ccc(-c2cncc3nccn23)cc1	0.2	65.0*	.	1.2	98.0
Cn1c(CN2CCN(C(=O)c3ccccc3Cl)CC2)nc2cc([N+](=O)[O-])ccc21	-0.7	103.0	11.4	-2.7	.
COC(=O)C1=C(C)N(Cc2cccc(C(F)(F)F)c2)C(=NCc2ccc(OC)cc2)NC1c1ccc(F)cc1 (stereo not given)	-1.1	.	.	.	.
Clc1ccccc1-c1nnc2sc(C3COc4ccccc4O3)nn12 (stereo not given)	4.9	44.0*	12.3	-1.3	100.0
COc1ccc(-c2ccc3c(n2)CCCN3S(=O)(=O)c2cccs2)cc1	-0.9	.	.	.	.
C/C(N)=C(/C#N)C(=O)COC(=O)C1CCN(S(=O)(=O)c2cccs2)CC1	-1.5	104.0	-18.5	-3.3	101.0
Cc1ccc(NC(=O)[C@@H](Cc2ccccc2)NC(=O)[C@H]2O[C@@H](n3ccc(=O)[nH]c3=O)[C@H](O)[C@@H]2O)cc1C	0.4	.	.	.	.
Cc1nnc(NC(=O)CS(=O)(=O)Cc2ccccc2)s1	-0.6	106.0	4.1	-0.5	.
CC(=O)N1CCN(C(=O)c2ccc(OC3CCN(Cc4ccccn4)CC3)cc2)CC1	-1.6	101.0	10.4	-0.1	.
COC(=O)[C@]12C[C@H](CC(=O)NCc3ccc(OC)c(OC)c3)C(=O)N(CCC3=CCCCC3)C1=C[C@H](C(C)(C)C)O[C@@H]2C	-0.2	.	.	.	.
CS(=O)(=O)c1ncc(Cl)c(C(=O)Nc2ccc(OC(F)F)cc2)n1	.	85.0	3.6	0.0	.
SMILES	PG9 Ab binder	ABCB6 inh MLPCN	Arr AP2 block	iPSC survival up	ABCB6 blocker 1
Cc1ccc(N2C(=O)C(CN3CCCC3)C2c2ccccc2)cc1 (stereo not given)	-1.0	73.0*	3.2	-2.7	102.0
Cc1ccccc1NC(=O)c1nc(S(C)(=O)=O)ncc1Cl	-0.4	105.0	0.1	-0.2	.
Cc1nc2ccc(NC(=O)c3cccs3)cc2c(=O)n1Cc1ccc(Cl)cc1	-1.2	93.0	8.2	3.4	.
CCn1c2c(n(C(C)=O)c1=O)C[C@@H](c1ccccc1)[C@@H](C)[C@@H](C(=O)N1CCCC1)C2	-0.5	.	.	.	.
CS(=O)(=O)c1ccc(C(=O)OCC(=O)NC23CC4CC(CC(C4)C2)C3)cc1[N+](=O)[O-]	-1.3	105.0	-1.7	-1.4	.
COC(=O)[C@]12C[C@H](CC(=O)NCc3ccc(C)o3)C(=O)N(Cc3ccccc3)C1=C[C@H](C(C)C)O[C@@H]2C1CC1	0.4	.	.	.	.
COC(=O)N1Cc2ccnnc2CC1c1ccccc1-c1ccc(OC)cc1 (stereo not given)	-2.2	.	.	.	.
C[C@@H]1C=CCCO[C@]12C(=O)N(Cc1ccc(Br)cc1)c1cccc(Br)c12	-0.9	.	.	.	.
COc1cc(C(C[N+](=O)[O-])c2c(C)[nH]c3ccccc23)cc(OC)c1OC (stereo not given)	-1.9	74.0*	4.6	-0.8	103.0
O=C1C=C(c2ccc(OC(F)(F)F)cc2)C[C@@H](c2ccc(Cl)cc2)C1	0.2	74.0*	8.1	-1.4	98.0
CC(=O)Nc1ccc(NC(=O)[C@H](C)NC(=O)c2ccco2)cc1	0.1	64.0*	-3.5	0.2	98.0
Cc1cccc(NC(=O)c2nc[nH]c2C(=O)N(C)CCO)c1	-1.5	.	.	.	.
O=C(OCC(=O)N1CCN(c2ccccc2)CC1)c1ccc2ccccc2n1	-2.1	74.0*	17.4	3.5	99.0
COC(=O)CC#C[C@H](C)[C@@H](NS(C)(=O)=O)C(C)(C)COCc1ccccc1	0.7	.	.	.	.
COC(=O)C1=C(C)N(Cc2ccccc2C(F)(F)F)C(=NCc2ccccc2)NC1c1cccc(F)c1 (stereo not given)	-0.3	.	.	.	.
CC1C/C(=C/c2cccn2C)C(=O)/C(=C/c2cccn2C)C1 (stereo not given)	-1.8	181.0	13.5	2.2	.
COc1ccc(NC(=O)c2nnn(CC(=O)Nc3ccc4c(c3)OCO4)c2N)cc1OC	0.0	94.0	-3.3	-0.7	.
Cc1ccccc1CSCCNS(C)(=O)=O	-1.0	44.0*	36.9	0.3	105.0
O=C(c1ccco1)N1CCCC(c2nc3c(nnn3Cc3ccccc3)c(=O)[nH]2)C1 (stereo not given)	-3.4	99.0	0.4	0.2	.
CC(=O)Nc1nnc(SCc2ccc(F)cc2)s1	-1.3	98.0	7.2	0.4	.
O=c1cc(C(F)(F)F)nc(-c2cccnc2)[nH]1	-2.1	102.0	4.4	-1.1	.
CC(C)(C)CN1CCC(Oc2cccc(C(=O)N3CCNC(=O)C3(C)C)c2)CC1	-1.1	14.0*	-17.4	0.0	102.0
Cc1ccccc1OCCNC(=O)CSc1ccc(C(F)(F)F)cc1[N+](=O)[O-]	-0.4	70.0*	-3.3	3.7	99.0
O=C(CCNS(=O)(=O)c1ccc(Br)cc1)NCc1ccc2c(c1)OCO2	-4.7	62.0*	2.1	-4.1	98.0
Cc1cnc(NC(=O)c2sc(Nc3ccccc3)nc2N)o1	-4.6	19.0*	49.1	0.9	98.0

Screening results deposited in PubChem by several laboratories.
